Positions count from the first letter of the chain named.

One series relates to Streptococcus pneumoniae. The series can be described thus: Inhibition of Streptococcus pneumoniae PBP1B assessed as residual activity at 1 mM after 60 mins by SDS-PAGE.
For series [1], the target named is D-alanyl-D-alanine carboxypeptidase (Actinomadura sp. R39, UniProt P39045). The experiment in a line: Inhibition of Actinomadura sp. R39 penicillin-binding protein preincubated for 60 mins before addition of substrate mixture of (R)-[2-(benzoylamino)propionylsulfanyl]acetic acid and 5,5'-dithiobis(2-nitrobenzoic acid). Put shortly: (§1)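 Purified R39 (3.5 nM) preincubated with compound in 10 mM sodium phosphate pH 7.2, 100 mM NaCl, 100 mM D-alanine, 0.01 mg/mL BSA, 60 min, 25 °C. S2d then added (final 1 mM) with DTNB (final 0.5 mM; 1% v/v DMF). Initial hydrolysis rate read at 412 nm. Spontaneous substrate hydrolysis was measured without enzyme. Triplicates. IC50 from nonlinear regression of RA across a concentration range.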
Chain of D-alanyl-D-alanine carboxypeptidase (P39045 whole entry): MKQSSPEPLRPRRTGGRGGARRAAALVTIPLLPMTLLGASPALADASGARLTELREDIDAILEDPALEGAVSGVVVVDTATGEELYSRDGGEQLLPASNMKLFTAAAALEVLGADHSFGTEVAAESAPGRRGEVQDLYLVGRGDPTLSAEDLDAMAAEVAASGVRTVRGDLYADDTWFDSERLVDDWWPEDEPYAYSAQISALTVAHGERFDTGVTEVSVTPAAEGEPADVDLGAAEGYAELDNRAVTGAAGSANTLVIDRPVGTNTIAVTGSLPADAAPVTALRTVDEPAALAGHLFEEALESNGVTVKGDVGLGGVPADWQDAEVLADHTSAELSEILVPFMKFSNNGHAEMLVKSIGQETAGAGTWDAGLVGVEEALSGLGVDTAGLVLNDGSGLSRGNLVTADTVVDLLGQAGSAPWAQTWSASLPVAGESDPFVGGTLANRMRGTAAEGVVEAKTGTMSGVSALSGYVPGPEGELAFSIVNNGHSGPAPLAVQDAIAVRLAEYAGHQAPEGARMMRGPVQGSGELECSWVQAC

The target of series [2] is T1, Penicillin-binding protein 2X (Streptococcus pneumoniae R6) (UniProt P59676).
T1 sequence (whole entry): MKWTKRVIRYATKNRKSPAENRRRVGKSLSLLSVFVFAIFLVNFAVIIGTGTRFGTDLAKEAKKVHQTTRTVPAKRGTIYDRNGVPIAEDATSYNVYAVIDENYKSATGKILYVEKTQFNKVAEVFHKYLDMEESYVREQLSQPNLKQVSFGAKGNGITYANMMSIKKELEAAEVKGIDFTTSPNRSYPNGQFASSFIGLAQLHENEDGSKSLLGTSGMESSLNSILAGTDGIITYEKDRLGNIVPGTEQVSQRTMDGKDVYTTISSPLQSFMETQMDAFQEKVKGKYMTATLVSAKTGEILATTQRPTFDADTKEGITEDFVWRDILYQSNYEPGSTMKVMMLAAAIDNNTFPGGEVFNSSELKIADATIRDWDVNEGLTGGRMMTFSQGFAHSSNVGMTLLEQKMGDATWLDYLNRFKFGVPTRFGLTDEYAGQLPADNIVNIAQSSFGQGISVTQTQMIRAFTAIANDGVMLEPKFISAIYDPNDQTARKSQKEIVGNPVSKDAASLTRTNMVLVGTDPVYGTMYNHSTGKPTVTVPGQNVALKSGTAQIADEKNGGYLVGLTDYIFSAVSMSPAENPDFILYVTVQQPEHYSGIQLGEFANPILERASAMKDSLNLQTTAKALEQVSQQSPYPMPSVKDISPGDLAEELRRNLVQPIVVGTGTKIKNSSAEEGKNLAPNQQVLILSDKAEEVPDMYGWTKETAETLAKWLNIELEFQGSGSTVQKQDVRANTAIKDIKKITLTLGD
The experiment in a line: Inhibition of penicillin-sensitive Streptococcus pneumoniae R6 PBP2X assessed as residual activity at 500 uM preincubated for 60 mins before addition of substrate mixture of (R)-[2-(benzoylamino)propionylsulfanyl]acetic acid and 5,5'-dithiobis(2-nitrobenzoic acid). In a few lines: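 S. pneumoniae PBP2xR6 (0.09 μM) was preincubated with compound in 10 mM sodium phosphate pH 7.0 with 0.01 mg/mL BSA, for 60 min at 25 °C. S2d (1 mM final) and DTNB (0.5 mM final) were added, and the initial hydrolysis rate was monitored at 412 nm. Uninhibited activity (six replicates per plate) was set as 100%; assays ran in triplicate.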

Series [3] concerns the target T2, Penicillin-binding protein 2x (Streptococcus pneumoniae serotype 4 (strain ATCC BAA-334 / TIGR4)) (UniProt P14677).
T2 sequence (whole entry): T1 sequence (whole entry) with M385T
The experiment in a line: Inhibition of penicillin-resistant Streptococcus pneumoniae 5204 PBP2X assessed as residual activity at 500 uM preincubated for 4 hrs before addition of substrate mixture of (R)-[2-(benzoylamino)propionylsulfanyl]acetic acid and 5,5'-dithiobis(2-nitrobenzoic acid). In a few lines:
(§2)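 PBP2x-5204 (0.6 μM) preincubated with compound in 10 mM sodium phosphate pH 7.0, 70 mM D-alanine, 0.01 mg/mL BSA, 4 h, 25 °C. S2d (final 1 mM) and DTNB (final 0.5 mM) then added. Residual activity taken from initial rate at 412 nm against uninhibited enzyme (six replicates per plate). Triplicates. IC50 by nonlinear regression.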

A short description of series [4]: Solubility in sodium phosphate buffer saline of pH 7.2 at 1 mM. The class given is physicochemical. The following applies: pH 7.2, 1000 µM.
Series [5] addresses D-alanyl-D-alanine carboxypeptidase (Actinomadura sp. R39) (UniProt P39045). The experiment in a line: Inhibition of Actinomadura sp. R39 penicillin-binding protein at 0.5 mM preincubated for 60 mins before addition of substrate mixture of (R)-[2-(benzoylamino)propionylsulfanyl]acetic acid and 5,5'-dithiobis(2-nitrobenzoic acid). In a few lines:
(§3)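 Purified Actinomadura R39 D,D-peptidase (3.5 nM) was preincubated with compound for 60 min at 25 °C. S2d (1 mM final) and DTNB (0.5 mM final) were then added, with 1% v/v DMF. Initial rate was read at 412 nm, corrected for enzyme-free hydrolysis, in triplicate.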

Series [6] concerns the target T2, Penicillin-binding protein 2x (Streptococcus pneumoniae serotype 4 (strain ATCC BAA-334 / TIGR4)). The series can be described thus: Inhibition of penicillin-resistant Streptococcus pneumoniae 5204 PBP2X assessed as residual activity at 100 uM preincubated for 4 hrs before addition of substrate mixture of (R)-[2-(benzoylamino)propionylsulfanyl]acetic acid and 5,5'-dithiobis(2-nitrobenzoic acid). Put shortly:
as §2

In series [7] the target is D-alanyl-D-alanine carboxypeptidase (Actinomadura sp. R39) (UniProt P39045). The series can be described thus: Inhibition of Actinomadura sp. R39 penicillin-binding protein assessed as residual activity at 100 uM preincubated for 60 mins before addition of substrate mixture of (R)-[2-(benzoylamino)propionylsulfanyl]acetic acid and 5,5'-dithiobis(2-nitrobenzoic acid). In a few lines:
as §1

Series [8] in a line: Solubility in sodium phosphate buffer saline of pH 7.2. The format is physicochemical.
Series [9] has as its target T1, Penicillin-binding protein 2X (Streptococcus pneumoniae R6). The experiment in a line: Inhibition of penicillin-sensitive Streptococcus pneumoniae R6 PBP2X assessed as residual activity at 100 uM preincubated for 60 mins before addition of substrate mixture of (R)-[2-(benzoylamino)propionylsulfanyl]acetic acid and 5,5'-dithiobis(2-nitrobenzoic acid). In a few lines:
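PBP2x-R6 (0.09 μM) preincubated with compound in 10 mM sodium phosphate pH 7.0, 0.01 mg/mL BSA, 60 min, 25 °C. S2d (final 1 mM) and DTNB (final 0.5 mM) then added. Residual activity from initial rate at 412 nm, relative to enzyme-only wells. Triplicates. Repeated with 0.01% Triton X-100 when RA <80%.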

The target of series [10] is D-alanyl-D-alanine carboxypeptidase (Actinomadura sp. R39) (UniProt P39045). The series can be described thus: Inhibition of Actinomadura sp. R39 penicillin-binding protein assessed as residual activity at 500 uM preincubated for 60 mins before addition of substrate mixture of (R)-[2-(benzoylamino)propionylsulfanyl]acetic acid and 5,5'-dithiobis(2-nitrobenzoic acid). In a few lines: as §3
Chain of D-alanyl-D-alanine carboxypeptidase (Actinomadura sp. R39) (P39045 whole entry): as the sequence (P39045 whole entry) above

In series [11] the target is Penicillin-binding protein 2x (Streptococcus pneumoniae serotype 4 (strain ATCC BAA-334 / TIGR4), UniProt P14677). The experiment in a line: Inhibition of penicillin-resistant Streptococcus pneumoniae 5204 PBP2X preincubated for 4 hrs before addition of substrate mixture of (R)-[2-(benzoylamino)propionylsulfanyl]acetic acid and 5,5'-dithiobis(2-nitrobenzoic acid). In a few lines:
as §2

Chain of Penicillin-binding protein 2x (P14677 whole entry, looked up): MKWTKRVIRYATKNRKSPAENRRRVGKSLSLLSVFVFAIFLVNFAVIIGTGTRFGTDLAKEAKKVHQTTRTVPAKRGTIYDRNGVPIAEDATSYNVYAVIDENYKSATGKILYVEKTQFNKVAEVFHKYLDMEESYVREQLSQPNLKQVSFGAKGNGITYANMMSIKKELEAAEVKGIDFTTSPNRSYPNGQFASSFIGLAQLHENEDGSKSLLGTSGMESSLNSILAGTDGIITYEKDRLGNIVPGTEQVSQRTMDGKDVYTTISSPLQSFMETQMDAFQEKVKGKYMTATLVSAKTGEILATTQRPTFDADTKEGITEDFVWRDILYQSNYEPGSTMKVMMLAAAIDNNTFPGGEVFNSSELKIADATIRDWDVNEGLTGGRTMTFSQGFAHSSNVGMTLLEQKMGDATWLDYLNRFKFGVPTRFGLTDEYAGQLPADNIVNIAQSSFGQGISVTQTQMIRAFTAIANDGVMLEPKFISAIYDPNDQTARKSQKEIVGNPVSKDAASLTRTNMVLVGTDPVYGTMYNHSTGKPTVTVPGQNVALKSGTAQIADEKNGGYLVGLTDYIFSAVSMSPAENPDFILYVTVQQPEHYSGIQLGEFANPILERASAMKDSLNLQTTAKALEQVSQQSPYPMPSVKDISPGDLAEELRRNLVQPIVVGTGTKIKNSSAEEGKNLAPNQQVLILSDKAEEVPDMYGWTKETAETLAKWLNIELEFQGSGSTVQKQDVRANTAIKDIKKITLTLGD

A word on the IC50: it is the concentration at which inhibition is half-maximal. Take `O=C(O)c1cc(NC(=O)c2ccccc2)cc(B(O)O)c1`: the Activity with Streptococcus pneumoniae is 85%. In addition, the half-maximal inhibitory concentration (IC50) in [1] worked out at 34 µM.
For orientation: inhibition means the percentage by which the read-out fell short of the control. Regarding `OB(O)c1ccccc1` [PHENYLBORONIC ACID], the Activity in series [2] turned out to be 114%; in series [3], 78%. Moreover, the solubility result in series [4] is reported as “Insoluble”. In addition, in [5], the inhibition stood at 50%.
As for `O=C(O)c1cc(NC(=O)c2cccs2)cc(B(O)O)c1`, the Activity in the series on Streptococcus pneumoniae was determined as 70%. Moreover, the IC50 in [1] came out at 32 µM.
`O=C(Cc1ccccc1)Nc1cc(B(O)O)cc(C(=O)O)c1`: the IC50 in series [1] came out at 88 µM.
As to `CN(C)c1cccc2c(S(=O)(=O)Nc3cccc(B(O)O)c3)cccc12`, the Activity in [2] was determined as 91%.
Take `OB(O)c1ccc(-c2ccccc2)cc1` [BIPHENYLBORONIC ACID]: the Activity in [6] is 120%; in series [7], 104%; in [9], 90%. Moreover, the solubility entry in [8] is “Insoluble”.
Turning to `O=C(Cc1cccs1)Nc1cc(B(O)O)cc(C(=O)O)c1`, the Activity in the series with Streptococcus pneumoniae stood at 53%. For the same molecule, the IC50 in series [1] is 78 µM.
In the case of `CC1(C)OB(c2cccc(C(=O)O)c2)OC1(C)C`, the results for the Activity in [2], in series [3] and in series [10] were 93%, 98% and 38%, respectively. In addition, in series [4], the solubility result is reported as “Insoluble”. Further, the inhibition in series [5] was above 50%.
On to `OB(O)c1ccc(Oc2ccccc2)cc1`, for which the Activity in series [6] came to 108%.
Take `O=C(O)c1ccc(B(O)O)s1`: the IC50 in series [11] is above 1000 µM.
As to `O=C(O)c1cccc(B(O)O)c1`, the IC50 in series [1] was 400 µM.
Take `COc1ccccc1C(=O)Nc1cc(B(O)O)cc(C(=O)O)c1`: the Activity in the series with Streptococcus pneumoniae came out at 82%. For the same molecule, in series [1], the half-maximal inhibitory concentration (IC50) worked out at 23 µM.
Take `O=C(COc1ccccc1)Nc1cc(B(O)O)cc(C(=O)O)c1`: the Activity in the series on Streptococcus pneumoniae came out at 83%. Moreover, the IC50 in [1] is 28 µM.
As for `OB(O)c1ccc(-c2ccc(B(O)O)cc2)cc1`, the figures for the Activity in series [6] and in series [9] were 95% and 104%, respectively. For the same molecule, the solubility entry in series [8] is recorded as “Insoluble”.
